Results on three molecules are retold here after ChEMBL document CHEMBL5390255, “Expanding the squaramide library as mycobacterial ATP synthase inhibitors: Innovative synthetic pathway and biological evaluation” (Bioorg Med Chem, 2023).

Values after ≈ are worked out from the molar mass of the structure shown. Active and inactive are the calls of the source. The calls are words filed in the database; no cut-off is given here.

Holding throughout (format): functional
Assay [1] has as its system Mycobacterium tuberculosis. Description: Induction of drug resistance in Mycobacterium tuberculosis H37Ra at 10 to 16 fold MIC. The conditions noted are these: time 4-5 weeks. An outline of the steps: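 Exponential-phase H37Ra, about 10⁷ bacteria, plated on 7H11 agar with compound at 10x and 16x MIC. Incubated 4–5 weeks at 37 °C. Frequency calculated as mutant colonies divided by total cells plated. Clones confirmed by PCR and Sanger sequencing of atp genes and rv0678.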

The subject of assay [2] is Mycobacterium tuberculosis. Kind of assay: Antibacterial activity against Bedaquiline- sensitive Mycobacterium tuberculosis H37Ra harboring atpB.K179N_01 mutant incubated for 7 days by resazurin staining based microtiter assay. The note with it: time 7 day. An outline of the steps: (§1)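 Resazurin microtiter assay on H37Ra atpB K179N mutants and wild type, using exponential cultures diluted to OD 0.02. 3-fold serial dilution from 10 µM (0.002–10 µM), in triplicate. After 7 days, 0.02% resazurin added for 24 h, then fluorescence read (ex 530/em 590 nm). MIC taken from four-parameter variable-slope nonlinear regression.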

Assay [3] has as its system Mycobacterium tuberculosis. Description: Antibacterial activity against Bedaquiline- sensitive Mycobacterium tuberculosis H37Ra harboring atpB.K179N_02 mutant incubated for 7 days by resazurin staining based microtiter assay. The conditions noted are these: time 7 day. An outline of the steps:
as §1
Background: Resazurin is reduced to fluorescent resorufin, in cell work by metabolically active cells.

As for `O=c1c(NCc2ccccn2)c(-c2ccc(N3CCCCC3)cc2)c1=O`, the result in assay [1] was Active.
The same measure, in the same setting: under `COc1ccc(-c2c(NCc3ccccn3)c(=O)c2=O)cc1` stands “Active”.
A word on the MIC: it is the lowest concentration found to suppress growth. A higher MIC goes with a need for much substance. In the case of `COc1nc2ccc(Br)cc2cc1[C@@H](c1ccccc1)[C@@](O)(CCN(C)C)c1cccc2ccccc12` [BEDAQUILINE], the MIC came to 0.11 µM (≈ 0.0611 µg/mL) in assay [2] and 0.12 µM (≈ 0.0667 µg/mL) in assay [3].
